Bioassay records deposited in PubChem BioAssay by several laboratories.
SKKanGAS inh = S. pyogenes SKKanGAS growth inhibitors in kanamycin, primary screen, streptokinase expression inhibitor project, SKKanGAS strain, BacTiter-Glo luminescence. 6 h. inhibition, % at 7.5 µM. 300,000 tested, 1.3% active. AID 1662, 2009;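 active = mean replicate score, as percent of positive control median, at least 50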;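 also: strain carries kanamycin resistance gene driven by streptokinase promoter and grows in 40 µg/ml kanamycin; loss of luminescence reflects streptokinase promoter inhibition or plain growth inhibition; 0% = median of DMSO wells and 100% = positive control at its reference dose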
Calb FLC = C. albicans growth inhibition with fluconazole, primary screen, CaCi-2 strain, Alamar Blue fluorescence. C. albicans CaCi-2 (fluconazole-resistant clinical isolate) + fluconazole, 48 h. growth inhibition, % (concentration not given with the values). 300,000 tested, 0.57% active;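 active = growth inhibition above about 58% in most replicates, limit read from the data, passing the limit was not always enough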;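 also: all wells also contain fluconazole at 8 µg/ml as a sub-toxic cotreatment; 0% = median of DMSO wells and 100% = median of geldanamycin control wells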
sPLA2-III inh = human group III sPLA2 inhibitors, primary screen, biochemical, QFRET, BODIPY PC-A2 liposome substrate | Group 3 secretory phospholipase A2 (Homo sapiens), Q9NZ20 | QFRET BODIPY PC-A2 liposome hydrolysis, fluorescence | inhibition, % at 12.2 µM | 370,000 tested, 0.56% active;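 active = inhibition above mean plus 3 SD of compounds lying within the high and low control bounds, cut at about 19% in these data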;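 also: 0% = median of test compound wells and 100% = no enzyme DMSO wells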
ASAP1 GAP inh = inhibitors of human ASAP1 ArfGAP activity, primary screen, biochemical, fluorescence polarization; Arf-GAP with SH3 domain, ANK repeat and PH domain-containing protein 1 (Homo sapiens), …; ASAP1-stimulated ARF1 GTP hydrolysis, GDP FP detection; inhibition, % at 16.5 µM; 360,000 tested, 0.19% active; in the data active = inhibition above about 25%;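 also: 0% = vehicle with enzyme and substrate and 100% = no enzyme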
Target sequence (Q9ULH1 325-724 limits assumed): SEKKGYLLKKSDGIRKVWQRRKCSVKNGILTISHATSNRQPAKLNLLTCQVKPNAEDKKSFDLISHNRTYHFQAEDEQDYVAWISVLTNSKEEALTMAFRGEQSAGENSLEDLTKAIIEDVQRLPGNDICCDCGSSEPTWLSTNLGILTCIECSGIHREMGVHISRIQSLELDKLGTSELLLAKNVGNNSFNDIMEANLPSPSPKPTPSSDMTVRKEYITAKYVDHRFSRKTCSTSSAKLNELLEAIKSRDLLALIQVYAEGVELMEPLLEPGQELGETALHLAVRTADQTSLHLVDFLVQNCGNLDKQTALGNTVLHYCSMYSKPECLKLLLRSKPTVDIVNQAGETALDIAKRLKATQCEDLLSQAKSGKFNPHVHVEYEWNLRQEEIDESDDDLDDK
ARFGAP1 inhibitor = inhibitors of rat ARFGAP1 GAP activity, primary screen, biochemical, fluorescence polarization, GDP tracer; inhibition, % at 16.5 µM; 360,000 tested, 0.26% active; AID 651572, 2012; Arfgap1-stimulated ARF1 GTP hydrolysis, GDP FP detection;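 active = inhibition above a per-plate limit, mean inhibition of low control wells plus 3 SD, cut at about 25% in these data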;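 also: 0% = DMSO wells with enzyme and 100% = wells lacking Arfgap1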
Target sequence (Q62848 1-136 limits assumed): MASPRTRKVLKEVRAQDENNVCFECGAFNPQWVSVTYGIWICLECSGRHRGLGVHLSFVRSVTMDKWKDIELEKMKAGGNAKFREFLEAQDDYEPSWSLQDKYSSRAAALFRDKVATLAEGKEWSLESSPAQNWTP
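Material: rat Arfgap1 catalytic domain, aa 1-136; also added: human ARF1(Δ1-17)-GTP substrate; compound dosing: one concentration, 16.5 µM, DMSO 1.26%; incubation: GTP hydrolysis reaction 2 h at 25 °C; measured by: Tracer-displacement fluorescence polarization with EDTA stop, 620/688 nm; evaluation: % inhibition from polarization; repeats: one replicate per compound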
hGIII sPLA2 conf = human group III sPLA2 inhibitors, confirmation, biochemical, QFRET, triplicate; AID 743280, 2014; shares compounds with sPLA2-III inh; 2,000 tested, 34% active; inhibition, % at 12.2 µM; recombinant hGIII-sPLA2, BODIPY PC-A2 QFRET fluorescence;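 active = mean inhibition across triplicates above the hit cutoff set in the earlier primary screen, cut at about 19% in these data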;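 also: 0% = enzyme with DMSO and 100% = DMSO wells lacking enzyme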
535nm interf = 535nm fluorescence optical interference, confirmation, artefact control for HGIII-sPLA2 inhibitor project, biochemical, QFRET | shares compounds with sPLA2-III inh | BODIPY FL product fluorescence interference | inhibition, % at 12.2 µM | 2,000 tested, 8.5% active | AID 743282, 2014;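 active = average inhibition above the solvent-only control mean plus 3 SD, cut at about 6% in these data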;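 also: 0% = DMSO with substrate plus product and 100% = DMSO with substrate alone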
535nm interf DR = 535nm fluorescence optical interference, dose response, artefact control for HGIII-sPLA2 inhibitor project, biochemical, QFRET; shares compounds with sPLA2-III inh; BODIPY FL product fluorescence interference, cell-free; IC50, µM; 240 tested, under 10 active; AID 743455, 2014;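 active = IC50 at or below 10 µM; inactive = IC50 above 10 µM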
* = called active by the depositor; ? = inconclusive; nt = no result shown. This is a sample that favours compounds with a hit; in the whole collection about 2.3% have one here.

SMILES	SKKanGAS inh	Calb FLC	sPLA2-III inh	ASAP1 GAP inh	ARFGAP1 inhibitor	hGIII sPLA2 conf	535nm interf	others
Oc1ccc(CNc2ccccc2)c2cccnc12	-3	4	nt	nt	nt	nt	nt
CC(SCC(=O)NC12CC3CC(CC(C3)C1)C2)C(=O)O (stereo unspecified)	-5	23	24*	-7	15	-2	-4
CC(=O)CC[C@@H]1CC[C@]2(CCCN(C(=O)C3CCCCC3)C2)O1	nt	nt	4	nt	nt	nt	nt
COc1ccccc1Cn1[nH]nnc1=S	3	-9	22*	6	4	13	-2
O=C(NCc1ccccc1)[C@H]1CCCN1C(=O)[C@H]1CCCN1C(=O)c1cccc(F)c1	nt	nt	0	7	18	nt	nt
COC(=O)[C@]12C[C@H](CC(=O)NCC3CCCCC3)C(=O)N(Cc3ccccc3)C1=C[C@H](C(C)(C)C)O[C@@H]2C	nt	nt	10	-26	-2	nt	nt
CN(CCOC(=O)CC1C=CCC1)C1CN(Cc2cn(Cc3ccccc3Cl)nn2)S(=O)(=O)C1 (stereo unspecified)	nt	nt	-6	nt	nt	nt	nt
CCN1CCN(c2c(S(=O)(=O)c3ccc(Cl)cc3)cnc3ccccc23)CC1	nt	nt	10	9	6	nt	nt
Cc1cc2ncn(N)c2cc1C	-10	-1	90*	8	-5	-1	-7
C=CCN1C(=O)[C@@H](CC(=O)N2CCCC2)[C@]2(C(=O)OCC)CCCCC/C=C/12	nt	nt	4	nt	nt	nt	nt
CCc1cc2c(COC(=O)c3cc(S(=O)(=O)N4CCOCC4)ccc3F)cc(=O)oc2cc1O	nt	nt	-11	3	8	nt	nt
COc1cc(-c2n[nH]c(=S)n2-c2cccc(C(F)(F)F)c2)cc(OC)c1OC	1	13	26*	-12	-2	25*	-1
CC(C)(C)n1nc(C2CC2)cc1NC(=O)Nc1ccccc1	nt	nt	9	4	3	nt	nt
CCOc1ccc(C(=O)CCC(=O)NCC(=O)Nc2ccc(F)c(F)c2F)cc1	nt	nt	2	-6	10	nt	nt
Oc1ccc(/C=N/Nc2cc(N3CCOCC3)nc(N3CCOCC3)n2)cc1	6	-2	-10	1	-8	nt	nt
Cc1onc(-c2ccccc2)c1C(=O)NC(=S)NNC(=O)c1ccncc1	35	2	19	4	9	nt	nt
C=CCNC(=S)NNC(=O)c1csc(C)c1C	-1	3	24*	3	15	21*	-7
COC(=O)C1CN(Cc2cn(Cc3ccc(Cl)cc3)nn2)CCS(=O)(=O)N1Cc1ccc(F)cc1 (stereo unspecified)	nt	nt	-4	nt	nt	nt	nt
COc1ccc(NCC(=O)Nc2ccc(Br)cc2F)c(OC)c1	1	4	22*	3	3	23*	4
CCN(CC)c1ccc(NC(=O)CSc2nc3ccccc3c(=O)n2-c2cc(S(=O)(=O)N(C)C)ccc2C)cc1	-1	4	2	14	-10	nt	nt
COc1cc(C)c2sc3ccccc3c(=O)c2c1NCCN(C)C	nt	nt	20*	4	10	17	-22
COC(=O)c1cnn(-c2ccc(F)cc2F)c1/C=N/NC(=S)Nc1ccccc1	nt	nt	22*	nt	nt	20*	0
OCC(CCc1c[nH]c2ccccc12)c1c[nH]c2ccccc12 (stereo unspecified)	nt	nt	35*	5	19	10	10*
COc1cccc(-c2nc(-c3ccccc3)c3ccc(Cl)cc3n2)c1	nt	nt	20*	0	3	-3	-6
CC(C)Nc1cc(C(F)(F)F)nc(-c2ccccn2)n1	1	9	2	7	1	nt	nt
SMILES	SKKanGAS inh	Calb FLC	sPLA2-III inh	ASAP1 GAP inh	ARFGAP1 inhibitor	hGIII sPLA2 conf	535nm interf	others
COc1cc(OC)c(C2Nc3cccc4cccc(c34)N2)c(OC)c1	8	3	22*	1	-5	37*	-3	535nm interf DR=>122
Cc1ccccc1NC(=O)c1ccc(CN2CC(=O)N3CCCCC3C2=O)cc1 (stereo unspecified)	3	-18	19*	2	2	-4	-3
CC(C)Cc1ccc(CN2C(C)C(=O)N(Cc3cn(Cc4ccco4)nn3)CCS2(=O)=O)cc1 (stereo unspecified)	nt	nt	-52	1	-4	nt	nt
Cc1cnc(NC(=O)c2cccs2)s1	3	-1	-1	-13	-6	nt	nt
Cc1cc(-c2n[nH]c(=S)n2CC(C)C)cs1	2	-8	20*	4	13	24*	0
COc1cc([N+](=O)[O-])c(OC)cc1SCc1n[nH]c(=S)n1-c1ccc(C)cc1	-6	2	19*	-5	15	22*	5
COc1ccccc1N(C(C)=O)C1=C(Cl)C(=O)c2ccccc2C1=O	nt	nt	21*	5	-7	38*	6	535nm interf DR=>122
CC[C@@]1(c2ccc(C)cc2)C(=O)N(C(=O)OC(C)C)N1C(=O)OC(C)C	nt	nt	14	nt	nt	nt	nt
Cc1ccccc1NC(=S)NC(=O)c1cncc(Br)c1	-6	?	23*	4	17	7	2
CC1CCCCC1NC(=O)C1CCC(CNS(=O)(=O)c2ccc3c(c2)C(C)(C)C(=O)N3C)CC1 (stereo unspecified)	nt	nt	2	4	-8	nt	nt
COc1ccc2c(c1)C(c1ccc(C)o1)=NNC(c1ccccc1)=N2	-4	-27	4	7	-7	nt	nt
CC1CC(O)(CC(O)(c2ccccc2)c2ccccc2)C(C)CN1C (stereo unspecified)	3	-25	19*	23	14	-13	-16
COC(=O)C1CN(Cc2ccc(Cl)cc2)CCS(=O)(=O)N1Cc1cn(Cc2ccc(F)cc2)nn1 (stereo unspecified)	nt	nt	-15	nt	nt	nt	nt
O=C1c2cccnc2C(=O)N1CO	-6	32	4	4	-1	nt	nt
CC1(C)CC(=O)C(Sc2ccccc2C(=O)O)=C(O)C1	-8	-6	23*	-1	0	3	-8
COc1ccc(S(=O)(=O)N2CCCc3nc(-c4ccccc4)ccc32)cc1	nt	nt	-6	-2	2	nt	nt
C=CCNC(=O)COc1cc(C)ccc1C	0	0	20*	19	7	3	-9
O=c1oc2ccccc2cc1-c1csc(NN=C2CCCC2)n1	5	-5	20*	4	8	7	-3
O=S(=O)(O)c1ccc(O)c2cc(Nc3ccccc3)ccc12	nt	nt	25*	-11	-29	11	1
